What all share (assay type): functional, cell-based
In test [1] the test system is PC-3. The test can be described thus: Cytotoxicity against human PC3 cells after 48 hrs by MTT assay. As to conditions: PC-3, 48 h. In short, it runs like this:
(§1)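 PC-3 kept in DMEM with 5% FBS, MCF-7 in RPMI-1640 with 15% FBS, both used at passages 10-20. Seeded at 1×10^4 cells/well, attached 24 h, then treated 48 h at 0.01-50 µM with final 1% DMSO, in triplicate. Wells PBS-washed, diluted MTT stock (1:10) added for 3.5 h, plates centrifuged before formazan read-out.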
In general terms: Tetrazolium assays rely on reduction of a dye to a coloured formazan, in cell work by metabolically active cells.

For test [2], the system named is MCF7. Description: Cytotoxicity against human MCF7 cells after 48 hrs by MTT assay. As to conditions: MCF7, 48 h. In short, it runs like this: as §1
Test [3] deals with MCF7. The test can be described thus: Cytotoxicity against human MCF7 cells after 72 hrs by MTT assay. As to conditions: MCF7, 72 h. In a few lines: (§2)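 ATCC-sourced lines grown at 37 °C, 5% CO2 in RPMI-1640 or DMEM with 5-10% FBS plus penicillin/streptomycin. Cells exposed to a range of doses for 72 h at 37 °C. MTT added, medium removed 4 h later, formazan dissolved in DMSO and read at 570-690 nm. IC50 from three independent assays, two wells each, via % viability.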

Test [4] relates to PC-3. The test can be described thus: Cytotoxicity against human PC3 cells after 72 hrs by MTT assay. As to conditions: PC-3, 72 h. In short, it runs like this: as §2
Test [5] relates to DU-145. Description: Cytotoxicity against human DU145 cells after 72 hrs by MTT assay. As to conditions: DU-145, 72 h. In short, it runs like this:
as §2

For test [6], the system named is LNCaP. The test can be described thus: Cytotoxicity against human LNCAP cells after 72 hrs by MTT assay. In a few lines:
as §2

These results are taken from ChEMBL document CHEMBL1139282, “6-Bicycloaryl substituted (S)- and (R)-5,6-dihydro-2H-pyran-2-ones: asymmetric synthesis, and anti-proliferative properties” (Bioorg Med Chem, 2009).

pIC50: −log10 of the molar value. Bounds are passed on as bounds.

In general, pIC50 refers to the IC50 on a negative log10 scale, so that one unit is a factor of ten. Low values mean a large IC50, high ones a small IC50. With `C=CC[C@@H](OC(=O)C=C)c1cccc(Oc2ccccc2)c1`, the pIC50 in test [1] and in test [2] was < 4.30 in each case.
Regarding `O=C1C=CC[C@@H](c2ccc3ccccc3c2)O1`, the pIC50 in test [3] is 4.43; in test [4] it was 4.92; in test [5], 4.55; in test [6], 4.82.
Consider `Cc1ccc2ccccc2c1[C@H]1CC=CC(=O)O1`, for which the pIC50 in test [1] was 6.89; in test [2], 5.59.
As to `O=C1C=CC[C@H](c2ccc3ccccc3c2)O1`, the pIC50 in test [3] is 4.72; in test [4], 5.52; in test [5], 4.92; in test [6], 4.96.
Consider `O=C1C=CC[C@H](c2cnc3ccccc3c2)O1`, for which the figures for the pIC50 in test [1] and in test [2] were 5.60 and 5.49, respectively.
Turning to `O=C1C=CC[C@H](c2cccc3ccccc23)O1`, the figures for the pIC50 in test [1] and in test [2] were 6.10 and 5.59, respectively.
In the case of `O=C1C=CC[C@H](c2ccnc3ccccc23)O1`, the pIC50 is 5.01 in test [1] and 4.49 in test [2].
Take `C=CC[C@@H](OC(=O)C=C)c1c(C)ccc2ccccc12`: the values for the pIC50 in test [1] and in test [2] were 5.06 and 4.98, respectively.
On the same counts, the results for `C=CC[C@@H](OC(=O)C=C)c1cccc2ccccc12` are 4.64 and < 4.30.
For `O=C1C=CC[C@H](c2cccc(Oc3ccccc3)c2)O1`, the pIC50 in test [1] is 4.96; in test [2], < 4.30.
With `C=CC[C@@H](OC(=O)C=C)c1cnc2ccccc2c1`, the pIC50 in test [1] is 4.79; in test [2] it was 4.54.
Turning to `C=CC[C@@H](OC(=O)C=C)c1ccnc2ccccc12`, the figures for the pIC50 in test [1] and in test [2] were 4.82 and 4.88, respectively.
The matching figures for `Cc1ccc([C@H]2CC=CC(=O)O2)c2ccccc12`: 7.30 and 6.36.
The matching figures for `C=CC[C@@H](OC(=O)C=C)c1ccc(C)c2ccccc12`: 4.35 and 4.48.
`O=C1C=CC[C@H](/C=C/c2ccccc2)O1` [GONIOTHALAMIN]: the negative-log IC50 (pIC50) in test [3] was 4.55; in test [4] it was 5.40; in test [5], 4.72; in test [6] it was 4.92.
